Screens from PubChem BioAssay.
Sampled rows, rich in hits. Any-hit rate of the full collection: about 0.75%.
EBNA-1 inh – blocks EBNA-1 binding to DNA; EBNA-1 DNA binding, fluorescence polarization; inhibition, % at 14.8 µM; actives 0.34% (n = 300,000); in the data active means inhibition above about 28%
ARFGAP1 inhibitor – inhibits rat ARF GTPase activating protein 1; Arfgap1-stimulated ARF1 GTP hydrolysis, GDP FP detection; inhibition, % at 16.5 µM; actives 0.26% (n = 360,000); AID 651572;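 active means inhibition above a per-plate limit, mean inhibition of low control wells plus 3 SD, cut at about 25% in these data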;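 further: 0% = DMSO wells with enzyme and 100% = wells lacking Arfgap1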
Target sequence (Q62848 1-136 limits assumed): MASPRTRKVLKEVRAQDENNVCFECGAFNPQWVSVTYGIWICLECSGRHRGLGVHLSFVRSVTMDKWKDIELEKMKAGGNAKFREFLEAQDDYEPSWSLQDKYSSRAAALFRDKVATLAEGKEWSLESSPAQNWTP
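System: truncated rat Arfgap1 GAP domain / Benchmarks: high control wells lacking Arfgap1, low control full reaction with DMSO / Times: compound-enzyme preincubation 20 min, reaction 120 min, detection 60 min, 25 °C / Repeats: one replicate per compound / Also added: human ARF1(Δ1-17)-GTP substrate / Measured by: Tracer-displacement fluorescence polarization with EDTA stop, 620/688 nm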
ASAP1 inh – blocks human ASAP1-stimulated Arf1 GTP hydrolysis; Q9ULH1; GDP FP detection; inhibition, % at 16.5 µM; actives 0.19% (n = 360,000); AID 624377; in the data active means inhibition above about 25%;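 further: 0% = vehicle with enzyme and substrate and 100% = no enzyme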
ZTA DNA inh – blocks Epstein-Barr virus ZTA, an EBNA-1 counter-screen; AID 2234; P03206; ZTA-DNA binding, fluorescence polarization; actives 0.15% (n = 320,000); inhibition, % at 11 µM; in the data active means inhibition above about 33%
Target sequence (P03206 whole entry, looked up): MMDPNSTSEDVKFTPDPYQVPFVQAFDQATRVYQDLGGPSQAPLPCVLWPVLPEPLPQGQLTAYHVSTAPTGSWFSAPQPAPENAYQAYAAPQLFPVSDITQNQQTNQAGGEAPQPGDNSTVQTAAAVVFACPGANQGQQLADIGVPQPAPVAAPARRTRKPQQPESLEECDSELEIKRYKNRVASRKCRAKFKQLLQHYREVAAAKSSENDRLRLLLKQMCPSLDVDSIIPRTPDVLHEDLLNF
ASAP1 inh confirm – confirmation of human ASAP1 inhibitors. shares compounds with ASAP1 inh. ASAP1-stimulated Arf1 GTPase, GDP fluorescence polarization. inhibition, % at 16.5 µM. actives 37% (n = 620);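 active means mean inhibition over triplicates exceeds the hit threshold derived for the earlier primary screening run, cut at about 25% in these data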
Active calls of the source: *.

For CC1=C(SCc2ccccc2)C(=O)c2ccccc2C1=O the results were ARFGAP1 inhibitor 9, ASAP1 inh 32* and ASAP1 inh confirm 11.
Screening Cc1c(O)ccc(/C=N/Nc2nc(-c3cccnc3)nc3ccccc23)c1O returned EBNA-1 inh 1, ARFGAP1 inhibitor 8, ASAP1 inh 27*, ZTA DNA inh 8 and ASAP1 inh confirm 22.
O=C(N/N=C/c1c(O)ccc2ccccc12)c1cccc(C(F)(F)F)c1 was read as EBNA-1 inh 5, ARFGAP1 inhibitor 8, ASAP1 inh 27*, ZTA DNA inh 0 and ASAP1 inh confirm 24.
`Cc1ccc(OCC(=O)N2CCN(C3=NS(=O)(=O)c4ccccc43)CC2)cc1` gave EBNA-1 inh 11, ARFGAP1 inhibitor -22, ASAP1 inh 0 and ZTA DNA inh 2.
For CCC(C)(C)NC(=O)C(c1ccc(OC)cc1)N(C(=O)CCC(=O)Nc1cc(C)on1)c1ccccc1OC (configuration not stated) the results were EBNA-1 inh 9, ARFGAP1 inhibitor -1, ASAP1 inh 27*, ZTA DNA inh 6 and ASAP1 inh confirm 5.
O=C(NC(CC1=CCCCC1)c1ccccc1)C(F)(F)F (configuration not stated) was read as ARFGAP1 inhibitor 3 and ASAP1 inh -13.
COC(=O)C1=C(C)N(Cc2ccc(C(F)(F)F)cc2)C(=NCc2ccc(OC)cc2)NC1c1ccccc1C(F)(F)F (configuration not stated) was read as ARFGAP1 inhibitor 0 and ASAP1 inh 7.
For CC(Cc1cccs1)NC(=S)Nc1ccc(Cl)cc1 (configuration not stated) the results were EBNA-1 inh -12, ARFGAP1 inhibitor 5, ASAP1 inh 29*, ZTA DNA inh 2 and ASAP1 inh confirm 6.
Cc1noc(C)c1COc1cccc(C(=O)OCC(=O)NC(=O)c2ccc(OC(F)F)cc2)c1 was read as EBNA-1 inh 12, ARFGAP1 inhibitor 18, ASAP1 inh 30*, ZTA DNA inh 22 and ASAP1 inh confirm 24.
`COC(=O)[C@]12C[C@H](CC(=O)N3CCC(c4ccccc4)CC3)C(=O)N(Cc3ccc4c(c3)OCO4)C1=C[C@H](C(C)(C)C)O[C@@H]2C` gave ARFGAP1 inhibitor -2 and ASAP1 inh 3.
CCn1nc(NC(=O)c2ccncc2)c2cc3ccc(C)cc3nc21 was read as EBNA-1 inh 2, ARFGAP1 inhibitor 7, ASAP1 inh 25*, ZTA DNA inh 8 and ASAP1 inh confirm 8.
Screening O=C(O)COc1ccccc1/C=N/NC(=O)Cc1csc(Nc2cccc(C(F)(F)F)c2)n1 returned EBNA-1 inh -2, ARFGAP1 inhibitor 22, ASAP1 inh 37*, ZTA DNA inh 9 and ASAP1 inh confirm 6.
`C[C@H]1[C@H](c2ccccc2)Oc2cccc(N3CCCC3)c2S(=O)(=O)N1Cc1cccc(F)c1` gave ARFGAP1 inhibitor 4 and ASAP1 inh 6.
COc1ccc(CNC(=O)COC(=O)c2ccc(OCc3c(C)noc3C)cc2)cc1OC was read as EBNA-1 inh -15, ARFGAP1 inhibitor 1, ASAP1 inh -9 and ZTA DNA inh -7.
For O=C(Oc1ccc(Br)cc1)C1CCN(C2=NS(=O)(=O)c3ccccc32)CC1 the results were ARFGAP1 inhibitor 0, ASAP1 inh 25* and ASAP1 inh confirm 5.
`COc1cccc(-c2cnc3c(NC=O)cc(-c4ccccc4)cn23)c1` gave ARFGAP1 inhibitor -19 and ASAP1 inh -20.
For COc1cc2nc(NCCCN3CCN(C)CC3)n3nc(-c4ccccc4)nc3c2cc1OC the results were EBNA-1 inh 3, ARFGAP1 inhibitor 16, ASAP1 inh 36*, ZTA DNA inh 9 and ASAP1 inh confirm 24.
Screening C=CCN(CC=C)CCOc1cc(C)ccc1[N+](=O)[O-] returned EBNA-1 inh 5, ARFGAP1 inhibitor -8, ASAP1 inh 25*, ZTA DNA inh -6 and ASAP1 inh confirm 0.
Screening Cn1c(N)c(C(=O)COC(=O)CCc2nc3ccccc3s2)c(=O)n(C)c1=O returned EBNA-1 inh -12, ARFGAP1 inhibitor 4, ASAP1 inh 31*, ZTA DNA inh -6 and ASAP1 inh confirm 3.
Cc1cccc(/C=N/NC(=O)C(C)Nc2cccc3ccccc23)n1 (configuration not stated) was read as EBNA-1 inh -1, ARFGAP1 inhibitor 15, ASAP1 inh 29*, ZTA DNA inh -6 and ASAP1 inh confirm 6.
`CCOc1ccc(NC(=O)CN(C)C(=O)c2cn(-c3ccc(C)cc3)nc2-c2cccc(OC)c2)cc1OCC` gave ARFGAP1 inhibitor 11, ASAP1 inh 34* and ASAP1 inh confirm 14.
